# Columns and labels:
# [1] = molecular target: T1, 5-hydroxytryptamine receptor 2C (Rattus norvegicus, UniProt P08909); experiment: Tested for binding affinity against 5-hydroxytryptamine 1C receptor from rat frontal cortical regions using [3H]mesulergine as radioligand
# T1 sequence (P08909 whole entry): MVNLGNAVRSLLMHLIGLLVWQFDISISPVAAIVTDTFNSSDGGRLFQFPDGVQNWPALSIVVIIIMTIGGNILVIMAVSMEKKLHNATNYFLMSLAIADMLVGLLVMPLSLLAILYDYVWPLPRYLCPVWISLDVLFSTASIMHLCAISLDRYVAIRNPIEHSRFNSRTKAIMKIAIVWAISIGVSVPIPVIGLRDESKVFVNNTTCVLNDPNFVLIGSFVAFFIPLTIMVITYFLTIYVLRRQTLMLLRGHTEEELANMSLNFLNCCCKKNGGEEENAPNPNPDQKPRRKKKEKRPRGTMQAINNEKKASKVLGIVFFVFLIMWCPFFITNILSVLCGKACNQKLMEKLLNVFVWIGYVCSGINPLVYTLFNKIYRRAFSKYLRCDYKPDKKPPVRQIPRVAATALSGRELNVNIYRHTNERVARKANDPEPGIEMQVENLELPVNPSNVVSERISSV
# Summary of the method: (§1)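 Rat frontal cortex homogenate (male Sprague-Dawley) was washed and preincubated 15 min at 37 °C in 50 mM Tris HCl, 0.5 mM EDTA, 10 mM MgCl2, pH 7.4, with 0.1% ascorbate and 10^-6 M pargyline. Nonspecific binding was set with 1.0 µM mianserin. Tubes ran 15 min at 37 °C in triplicate before filtration.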
# [2] = molecular target: Serotonin 2 (5-HT2) receptor (Rattus norvegicus, UniProt P30994+P08909+P14842); experiment: Tested for binding affinity against 5-hydroxytryptamine 2 receptor from rat frontal cortical regions using [3H]ketanserin as radioligand; format: protein assay
# Summary of the method: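 Frontal cortex from male Sprague-Dawley rats was homogenized in Tris HCl/EDTA/MgCl2 buffer, pH 7.4, containing ascorbate and pargyline. Each triplicate tube held 5 mg wet tissue and 0.4 nM [3H]ketanserin, with nonspecific binding defined by 1.0 µM cinanserin. Incubation was 15 min at 37 °C, then glass-fiber filtration and an ice-cold wash. IC50 was converted to Ki using radioligand KD from saturation experiments.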
# [3] = molecular target: Serotonin 2 (5-HT2) receptor (Rattus norvegicus) (UniProt P30994+P08909+P14842); experiment: Selectivity ratio, Ki against 5-HT1C versus 5-HT2; format: protein assay
# Chain of Serotonin 2 (5-HT2) receptor (Rattus norvegicus) (P14842 whole entry, looked up, one chain of several): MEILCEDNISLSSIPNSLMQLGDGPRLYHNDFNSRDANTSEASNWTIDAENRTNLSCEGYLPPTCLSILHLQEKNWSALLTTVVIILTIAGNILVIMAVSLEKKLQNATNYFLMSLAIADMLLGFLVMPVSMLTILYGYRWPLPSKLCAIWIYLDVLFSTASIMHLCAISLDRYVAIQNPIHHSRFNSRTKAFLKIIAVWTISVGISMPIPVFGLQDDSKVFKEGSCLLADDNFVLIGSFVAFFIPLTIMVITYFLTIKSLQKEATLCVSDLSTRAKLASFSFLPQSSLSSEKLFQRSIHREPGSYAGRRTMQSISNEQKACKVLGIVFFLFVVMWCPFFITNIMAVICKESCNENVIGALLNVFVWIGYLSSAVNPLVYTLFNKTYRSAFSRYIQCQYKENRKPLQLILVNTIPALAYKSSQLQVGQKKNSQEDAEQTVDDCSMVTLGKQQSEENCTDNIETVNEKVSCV
# Chain of Serotonin 2 (5-HT2) receptor (Rattus norvegicus) (P30994 whole entry, looked up, one chain of several): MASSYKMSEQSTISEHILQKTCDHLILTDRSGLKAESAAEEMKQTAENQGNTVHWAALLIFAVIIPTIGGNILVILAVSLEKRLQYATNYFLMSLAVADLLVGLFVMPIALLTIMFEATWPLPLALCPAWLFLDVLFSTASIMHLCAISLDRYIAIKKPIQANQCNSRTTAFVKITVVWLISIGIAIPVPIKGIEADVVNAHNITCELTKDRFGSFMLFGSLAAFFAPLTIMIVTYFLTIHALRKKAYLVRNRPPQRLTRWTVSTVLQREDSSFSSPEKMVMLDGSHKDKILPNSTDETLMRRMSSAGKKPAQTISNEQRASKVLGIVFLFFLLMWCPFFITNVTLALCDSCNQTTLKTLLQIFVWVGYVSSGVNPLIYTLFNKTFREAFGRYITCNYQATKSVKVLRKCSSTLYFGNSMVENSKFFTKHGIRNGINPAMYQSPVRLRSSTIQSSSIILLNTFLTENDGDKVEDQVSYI
# Summary of the method: as §1, with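 “pargyline. […]” for “pargyline.”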
# [4] = molecular target: T2, 5-hydroxytryptamine receptor 1A (Rattus norvegicus, UniProt P19327); experiment: Tested for binding affinity against 5-hydroxytryptamine 1A receptor from rat frontal cortical regions using [3H]8-OH-DPAT as radioligand
# T2 sequence (P19327 whole entry): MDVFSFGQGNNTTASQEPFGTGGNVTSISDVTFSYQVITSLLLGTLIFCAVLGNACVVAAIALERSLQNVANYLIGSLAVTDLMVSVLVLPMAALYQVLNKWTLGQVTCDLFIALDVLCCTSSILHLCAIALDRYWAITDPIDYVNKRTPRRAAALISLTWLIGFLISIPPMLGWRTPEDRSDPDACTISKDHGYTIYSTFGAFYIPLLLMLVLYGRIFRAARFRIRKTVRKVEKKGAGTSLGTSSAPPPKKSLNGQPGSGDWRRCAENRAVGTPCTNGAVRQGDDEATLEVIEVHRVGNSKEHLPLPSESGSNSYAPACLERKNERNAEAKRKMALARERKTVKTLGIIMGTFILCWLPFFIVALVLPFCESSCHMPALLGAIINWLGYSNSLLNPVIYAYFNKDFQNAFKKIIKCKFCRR
# [5] = molecular target: D(1A) dopamine receptor (Mus musculus, UniProt Q61616); experiment: Tested for binding affinity against dopamine receptor D1
# Chain of D(1A) dopamine receptor (Q61616 whole entry): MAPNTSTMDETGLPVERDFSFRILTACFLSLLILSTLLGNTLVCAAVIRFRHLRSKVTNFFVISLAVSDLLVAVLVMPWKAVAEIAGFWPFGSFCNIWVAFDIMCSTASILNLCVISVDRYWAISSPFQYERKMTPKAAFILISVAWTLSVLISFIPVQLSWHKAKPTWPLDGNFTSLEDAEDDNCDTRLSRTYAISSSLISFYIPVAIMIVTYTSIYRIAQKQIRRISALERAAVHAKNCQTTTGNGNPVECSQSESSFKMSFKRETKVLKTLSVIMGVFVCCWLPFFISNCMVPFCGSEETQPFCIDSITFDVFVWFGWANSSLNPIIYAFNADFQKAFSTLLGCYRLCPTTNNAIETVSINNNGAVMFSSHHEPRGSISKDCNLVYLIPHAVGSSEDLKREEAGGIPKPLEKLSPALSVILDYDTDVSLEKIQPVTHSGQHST
# [6] = molecular target: D(2) dopamine receptor (Homo sapiens, UniProt P14416); experiment: Tested for binding affinity against dopamine receptor D2
# Chain of D(2) dopamine receptor (P14416 whole entry): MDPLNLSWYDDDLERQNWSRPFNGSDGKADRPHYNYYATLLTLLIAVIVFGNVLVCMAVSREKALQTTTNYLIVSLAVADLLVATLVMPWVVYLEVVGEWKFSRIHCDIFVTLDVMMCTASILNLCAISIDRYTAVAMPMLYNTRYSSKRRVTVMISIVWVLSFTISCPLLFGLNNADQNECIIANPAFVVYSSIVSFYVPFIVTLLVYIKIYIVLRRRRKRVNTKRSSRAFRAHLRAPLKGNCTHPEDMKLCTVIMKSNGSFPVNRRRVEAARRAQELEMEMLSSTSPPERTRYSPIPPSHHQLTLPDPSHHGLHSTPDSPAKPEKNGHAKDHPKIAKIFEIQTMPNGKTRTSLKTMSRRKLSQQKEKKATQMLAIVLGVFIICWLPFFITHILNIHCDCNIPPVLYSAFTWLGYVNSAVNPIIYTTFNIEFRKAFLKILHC
SMILES,Ki [1] [nM],Ki [2] [nM],Ratio [3],Ki [4] [nM],Ki [5] [nM],Ki [6] [nM]
NCCCOc1ccc(F)cc1,> 10000,1400,> 5,,,
O=C(CCCN1CCC(C(=O)c2ccc(F)cc2)CC1)c1ccc(F)cc1 [LENPERONE],,,,305,,
O=C(CCCN1CCCCC1)c1ccc(F)cc1 [PRIMAPERONE],> 10000,140,> 70,> 10000,,
c1ccc(CCCCN2CCN(c3ccccc3)CC2)cc1,,,,1,,
O=C(CCCN1CCC(NC(=O)c2ccccc2)CC1)c1ccc(F)cc1,> 10000,70,> 140,,,
O=C1NCN(c2ccccc2)C12CCN(CCCOc1ccc([N+](=O)[O-])cc1)CC2,> 10000,600,> 10,1160,,
O=C1NCN(c2ccccc2)C12CCN(CCCOc1ccccc1)CC2,> 10000,5,> 2000,75,,
O=C1NCN(c2ccccc2)C12CCN(CCCCc1ccccc1)CC2,> 10000,30,> 300,85,,
O=C1NCN(c2ccccc2)C12CCN(CCCc1ccccc1)CC2,> 10000,230,> 30,105,,
CN(C)CCCOc1ccc(F)cc1,> 10000,295,> 30,,,
O=C1NCN(c2ccccc2)C12CCNCC2,> 10000,> 10000,,> 10000,,
O=C1NCN(c2ccccc2)C12CCN(CCCCc1ccc(F)cc1)CC2,3200,5,650,110,,
O=C1NCN(c2ccccc2)C12CCN(CCCCOc1ccccc1)CC2,> 10000,325,> 30,30,,
CN(c1ccccc1)C1CCN(CCCOc2ccc(F)cc2)CC1,2870,32,90,110,,
O=C(NC1CCN(CCCOc2ccc(F)cc2)CC1)c1ccccc1,> 10000,70,> 140,,,
COc1ccc(OCCCN2CCC3(CC2)C(=O)NCN3c2ccccc2)cc1,> 10000,1000,> 10,445,,
Fc1ccc(OCCCN2CCC(Nc3ccccc3)CC2)cc1,3600,88,40,120,,
O=C(c1ccc(F)cc1)C1CCN(CCCOc2ccc(F)cc2)CC1,335,8,40,285,,
O=C1NCN(c2ccccc2)C12CCN(CCc1ccccc1)CC2,6000,570,10,1020,,
CN(C)CCCC(=O)c1ccc(F)cc1,3300,80,40,,,
O=C(Nc1ccccc1)C1CCN(CCCOc2ccc(F)cc2)CC1,> 10000,95,> 100,,,
O=C1NCN(c2ccccc2)C12CCN(CCCOc1ccc(F)cc1)CC2 [SPIRAMIDE],4300,2,2100,50,2530,3
O=C(CCCN1CCC2(CC1)C(=O)NCN2c1ccccc1)c1ccc(F)cc1 [SPIPERONE],,,,49,,
NCCCC(=O)c1ccc(F)cc1,> 100000,> 100000,,> 100000,,
O=C(CCCN1CCC(Cc2ccccc2)CC1)c1ccc(F)cc1,1650,50,35,180,,

# Source: ChEMBL document CHEMBL1126779, “Antagonism of 1-(2,5-dimethoxy-4-methylphenyl)-2-aminopropane stimulus with a newly identified 5-HT2- versus 5-HT1C-selective antagonist” (J Med Chem, 1993)
